Measurements: ChEMBL document CHEMBL3244257, “Effects of deuteration on locomotor activity of amphetamine” (J Med Chem, 1978)

Experiments:
Mus musculus [1] = assay: Induction of spontaneous locomotor activity in Swiss-Webster albino mouse assessed as time required to show activity at 10.6 mg/kg, ip measured every 10 mins in first hour followed by every hour for 5 hrs; type: functional; settings: route intraperitoneal
Method in brief: (§1)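 Mice weighing 22–24 g, acclimated at least 2 weeks, fed and watered freely until testing, and split into groups of five, each mouse used once. Sulfate salts in normal saline given ip at 0.2 mL/10 g. Controls received saline. Activity was counted as photocell beam interruptions in six-beam circular cages. Tests ran between 11:00 a.m. and 5:00 p.m.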

[2] = Acute toxicity in ip dosed Swiss-Webster mouse measured for 24 hrs; type: organism-based; settings: in vivo
Method in brief: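 Groups of mice given three intraperitoneal doses (313, 353 and 394 μM/kg), 14–22 mice per dose, observed for 24 h. LD50 in mg/kg derived from regression dose-response curves by the Litchfield and Wilcoxon method.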

[3] = Potency ratio of compound LD50 to protioamphetamine LD50 for ip dosed Swiss-Webster mouse; type: ADME, organism-based; settings: in vivo
Mus musculus [4] = assay: Induction of spontaneous locomotor activity in Swiss-Webster albino mouse assessed as time required to show activity at 27.2 umol/kg, ip measured every 10 mins in first hour followed by every hour for 5 hrs; type: functional; method in brief: as §1
Mus musculus [5] = assay: Induction of spontaneous locomotor activity in Swiss-Webster albino mouse assessed as total activity AUC at 10.6 mg/kg, ip; type: functional, organism-based; set-up: dose 10.6 mg/kg; settings: tested as the 2H-labelled form; method in brief: as §1
Mus musculus [6] = assay: Induction of spontaneous locomotor activity in Swiss-Webster albino mouse assessed as total activity AUC at 27.2 umol/kg, ip; type: functional, organism-based; settings: tested as the 2H-labelled form; method in brief: as §1
Mus musculus [7] = assay: Induction of spontaneous locomotor activity in Swiss-Webster albino mouse assessed as time required to show activity at 10 mg/kg, ip measured every 10 mins in first hour followed by every hour for 5 hrs; type: functional; settings: route intraperitoneal; method in brief: as §1
Mus musculus [8] = assay: Induction of spontaneous locomotor activity in Swiss-Webster albino mouse assessed as total activity AUC at 10 mg/kg, ip; type: functional, organism-based; set-up: dose 10 mg/kg; method in brief: as §1

`O=S(=O)(O)O.[2H]c1c([2H])c([2H])c(C([2H])([2H])C([2H])(N)C([2H])([2H])[2H])c([2H])c1[2H]` (racemic) showed a Time (Mus musculus [1]) of 120 min, an LD50 at 24 h [2] of 149 mg/kg and a selectivity ratio [3] of 1.2.
For `O=S(=O)(O)O.[2H]c1c([2H])c([2H])c(C([2H])([2H])C(C)N)c([2H])c1[2H]` (racemic), the Time (Mus musculus [4]) was 80 min, the LD50 at 24 h [2] was 140 mg/kg and the selectivity ratio [3] was 1.13.
In the case of `O=S(=O)(O)O.[2H]C([2H])([2H])C([2H])(N)C([2H])([2H])c1ccccc1` (racemic), the Time (Mus musculus [4]) is reported as 100 min, the LD50 at 24 h [2] is reported as 143 mg/kg and the selectivity ratio [3] is reported as 1.16.
Work on `O=S(=O)(O)O.[2H]C(C)(N)Cc1ccccc1` (racemic) yielded a Time (Mus musculus [4]) of 100 min.
In the case of `O=S(=O)(O)O.[2H]C(c1ccccc1)C(C)N` (racemic), the Time (Mus musculus [4]) is reported as 75 min.
For `O=S(=O)(O)O.[2H]C(C)(N)C([2H])([2H])c1ccccc1` (racemic), the Time (Mus musculus [4]) was 105 min.
Work on `CC(N)Cc1ccccc1` (racemic) yielded an AUC (Mus musculus [5]) of 350 cm2.
Compound `CC(N)Cc1ccccc1` (racemic; 2) has an AUC (Mus musculus [6]) of 349 cm2.
For `CC(N)Cc1ccccc1` (racemic; 3), the AUC (Mus musculus [6]) was 367 cm2.
Compound `CC(N)Cc1ccccc1` (racemic; 4) has an AUC (Mus musculus [6]) of 370 cm2.
With `CC(N)Cc1ccccc1` (racemic; 5) the AUC (Mus musculus [6]) was 355 cm2.
With `CC(N)Cc1ccccc1` (racemic; 6) the AUC (Mus musculus [6]) was 374 cm2.
With `C[C@H](N)Cc1ccccc1.C[C@H](N)Cc1ccccc1.O=S(=O)(O)O` [DEXTROAMPHETAMINE SULFATE] the Time (Mus musculus [7]) was 70 min, the AUC (Mus musculus [8]) was 350 cm2 and the LD50 at 24 h [2] was 123 mg/kg.
